For assay [1], the system named is Staphylococcus aureus. Description: Inhibition of NorA-mediated efflux in Staphylococcus aureus K2361. The assay is classed as functional, organism-based.
Assay [2] concerns Staphylococcus aureus. The assay is described as follows: Antimicrobial activity against Staphylococcus aureus K2361 over expressing NorA efflux pump. Type of assay: functional.
The subject of assay [3] is Staphylococcus aureus. Description: Inhibition of MepA efflux pump in Staphylococcus aureus K2886 at 1/2 MIC assessed as fold reduction in ethidium bromide minimum inhibitory concentration.
Assay [4] deals with Escherichia coli. Description: Antimicrobial activity against Escherichia coli K2201. The assay is classed as functional.
The test system of assay [5] is Staphylococcus aureus. Description: Inhibition of NorA efflux pump in Staphylococcus aureus K2361 at 0.50 assessed as fold reduction in ethidium bromide minimum inhibitory concentration. Type of assay: functional. Set-up: concentration or dose not given beside the values.
The subject of assay [6] is Staphylococcus aureus. Description: Inhibition of MepA efflux pump in Staphylococcus aureus K2886 at 1.58 uM MIC assessed as fold reduction in ethidium bromide minimum inhibitory concentration. Type of assay: functional.
For assay [7], the system named is Pseudomonas aeruginosa. The assay is described as follows: Antimicrobial activity against Pseudomonas aeruginosa K3082. The assay is classed as functional.
Assay [8] deals with Escherichia coli. The assay is described as follows: Antimicrobial activity against Escherichia coli K2203 over expressing AcrB efflux pump.
For assay [9], the system named is Staphylococcus aureus. Description: Inhibition of NorA efflux pump in Staphylococcus aureus K2361 at 1.58 uM MIC assessed as fold reduction in ethidium bromide minimum inhibitory concentration. Type of assay: functional.
Assay [10] has as its system Staphylococcus aureus. Description: Antimicrobial activity against Staphylococcus aureus K2885. The assay is classed as functional.
Assay [11] deals with Staphylococcus aureus. Description: Antimicrobial activity against Staphylococcus aureus K1902. The assay is classed as functional.
Assay [12] deals with Staphylococcus aureus. The assay is described as follows: Inhibition of MepA-mediated efflux in Staphylococcus aureus K2886. The assay is classed as functional, organism-based. The procedure, abridged: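 Efflux from MepA-overexpressing S. aureus K2886, done in duplicate. Reported as mean total efflux over a 5 min time course.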
Assay [13] deals with Staphylococcus aureus. The assay is described as follows: Antimicrobial activity against Staphylococcus aureus K2886 over expressing MepA efflux pump. The assay is classed as functional.
The subject of assay [14] is Pseudomonas aeruginosa. The assay is described as follows: Antimicrobial activity against Pseudomonas aeruginosa K2184 over expressing MexB efflux pump. The assay is classed as functional.
Assay [15] concerns Staphylococcus aureus. Description: Inhibition of NorA efflux pump in Staphylococcus aureus K2361 at 8.32 uM assessed as fold reduction in ethidium bromide minimum inhibitory concentration. The assay is classed as functional.
Assay [16] has as its system Staphylococcus aureus. Description: Inhibition of MepA efflux pump in Staphylococcus aureus K2886 at 4.16 uM assessed as fold reduction in ethidium bromide minimum inhibitory concentration. Type of assay: functional.
In assay [17] the test system is Staphylococcus aureus. Description: Inhibition of NorA efflux pump in Staphylococcus aureus K2361 at 0.79 uM MIC assessed as fold reduction in ethidium bromide minimum inhibitory concentration. Type of assay: functional. The procedure, abridged:
(§1)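 Ethidium bromide MIC was determined for the pump-expressing S. aureus strain, alone and with the efflux inhibitor added at 1/4 or 1/2 of the inhibitor's own MIC against that strain. Potentiation is expressed as fold lowering of the ethidium bromide MIC. Parent strains SA-K1902 and SA-K2885 were tested in the same way at 1/2 MIC.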

Assay [18] concerns Staphylococcus aureus. The assay is described as follows: Inhibition of MepA efflux pump in Staphylococcus aureus K2886 at 0.39 uM assessed as fold reduction in ethidium bromide minimum inhibitory concentration. The assay is classed as functional. The procedure, abridged:
as §1

For assay [19], the system named is Staphylococcus aureus. The assay is described as follows: Inhibition of MepA efflux pump in Staphylococcus aureus K2886 at 4.1 uM MIC assessed as fold reduction in ethidium bromide minimum inhibitory concentration. Type of assay: functional.
The subject of assay [20] is Staphylococcus aureus. Description: Inhibition of NorA efflux pump in Staphylococcus aureus K2361 at 8.21 uM MIC assessed as fold reduction in ethidium bromide minimum inhibitory concentration. The assay is classed as functional.
Assay [21] concerns Staphylococcus aureus. The assay is described as follows: Inhibition of MepA efflux pump in Staphylococcus aureus K2886 at 0.50 uM assessed as fold reduction in ethidium bromide minimum inhibitory concentration. Type of assay: functional.

In brackets after ≈: the same amount, converted by molar mass.

For the compound `Fc1ccc([C@@H]2CCNC[C@H]2CSc2ccccc2)cc1`, in [1], the IC50 (as a rule, the concentration needed to halve the response being measured) worked out at 18 µM.

Turning to `Fc1ccc([C@@H]2CCNC[C@H]2/C=C/c2cc(Br)ccc2Cl)cc1`, the MIC (as a rule, the lowest concentration that inhibits growth of the organism) in assay [2] was determined as 25 µg/mL (≈ 63.3 µM); in assay [4] it was 100 µg/mL (≈ 253 µM); in assay [7], 100 µg/mL (≈ 253 µM); in assay [8], 100 µg/mL (≈ 253 µM); in assay [10], 25 µg/mL (≈ 63.3 µM); in [11], 25 µg/mL (≈ 63.3 µM). Further, the figures for the MIC in [13] and in assay [14] were 25 µg/mL (≈ 63.3 µM) and 100 µg/mL (≈ 253 µM), respectively. The Fold change is >32 in [3], 64 in assay [5], 4 in assay [6] and 16 in [9]. Further, the values for the IC50 in [1] and in [12] were < 10 µM and 20 µM, respectively.

With `Fc1ccc([C@@H]2CCNC[C@H]2COc2ccc3c(c2)OCO3)cc1` [PAROXETINE], the figures for the half-maximal inhibitory concentration (IC50) in assay [1] and in assay [12] were 15 µM and < 10 µM, respectively.

On to `c1ccc(SC[C@H]2CCCNC2)cc1`, for which the half-inhibitory concentration (IC50) in [1] was > 50 µM.

On to `c1ccc(NC[C@H]2CCCNC2)cc1`, for which the IC50 in [1] is > 50 µM.

As to `Clc1ccc(Br)cc1/C=C/[C@H]1CCCNC1`, the MIC in [2] was determined as 100 µg/mL (≈ 333 µM); in assay [4], 50 µg/mL (≈ 166 µM); in assay [7], 100 µg/mL (≈ 333 µM); in assay [8] it was 100 µg/mL (≈ 333 µM); in assay [10] it was 100 µg/mL (≈ 333 µM); in assay [11] it was 100 µg/mL (≈ 333 µM). The MIC is 50 µg/mL (≈ 166 µM) in assay [13] and 100 µg/mL (≈ 333 µM) in [14]. The Fold change in assay [3] is 16; in assay [15], 64; in [5], >128; in assay [16], 4. For the same compound, the concentration for half-maximal inhibition (IC50) in assay [1] is 45 µM; in assay [12], < 10 µM.

The compound `Fc1ccc([C@@H]2CCNC[C@H]2COc2ccccc2)cc1` gave a half-inhibitory concentration (IC50) in assay [1] of 22 µM.

For `c1ccc(OC[C@H]2CCCNC2)cc1`, the IC50 in [1] is > 50 µM.

On to `Fc1ccc([C@@H]2CCNC[C@H]2COc2cc(Br)ccc2Cl)cc1`, for which the MIC amounted to 12.5 µg/mL (≈ 31.4 µM) in [2]; 25 µg/mL (≈ 62.7 µM) in assay [4]; 100 µg/mL (≈ 251 µM) in assay [7]; 50 µg/mL (≈ 125 µM) in assay [8]; 6.25 µg/mL (≈ 15.7 µM) in assay [10]; 12.5 µg/mL (≈ 31.4 µM) in assay [11]. In addition, the MIC in [13] came to 6.25 µg/mL (≈ 15.7 µM); in assay [14] it was 100 µg/mL (≈ 251 µM). The Fold change is reported as 8 in [3], 4 in [17], 32 in [5] and 4 in assay [18]. The IC50 in assay [1] is < 10 µM; in assay [12], 13 µM.

Regarding `Fc1ccc([C@@H]2CCNC[C@H]2CNc2ccccc2)cc1`, the IC50 in [1] was > 50 µM.

With `Clc1ccc(Br)cc1OC[C@H]1CCCNC1`, the MIC in [2] is > 100 µg/mL; in assay [4], 100 µg/mL (≈ 328 µM); in assay [7], 100 µg/mL (≈ 328 µM); in assay [10], 100 µg/mL (≈ 328 µM); in assay [11] it was 100 µg/mL (≈ 328 µM); in assay [13], > 100 µg/mL. This compound returned a minimal inhibitory concentration (MIC) in assay [14] of 100 µg/mL (≈ 328 µM). The Fold change was found to be 2 in assay [19], 64 in [5], 16 in assay [20] and 8 in assay [21]. Also, the IC50 in assay [1] was 40 µM; in assay [12], < 10 µM.

Regarding `COc1ccc(OC[C@H]2CCCNC2)cc1`, the IC50 in assay [1] is > 50 µM.

The values are drawn from ChEMBL document CHEMBL1141490, “Synthesis and evaluation of PSSRI-based inhibitors of Staphylococcus aureus multidrug efflux pumps” (Bioorg Med Chem Lett, 2008).
